The nature of series [1]: Acute toxicity in ip dosed mouse. In kind it is organism-based. As to conditions: in vivo. The procedure, abridged: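 Mice; each compound given at 5 dose levels, 10 animals per dose (n = 50 per compound). Animals observed for 72 h; toxicity expressed as average lethal dose (LD50) calculated from mortality across dose groups.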
Series [2] concerns Candida albicans. The series is described as follows: Fungicidal activity against Candida albicans 885-653 after 6 hrs. In kind it is functional. To be noted: 885-653, 6 h. The procedure, abridged: (§1)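 Tubes of test compound (5 to 500 per ml, 1 mL in nutrient agar) with fungi were incubated at 26 °C for 6 h. Inocula were then prepared in Sabouraud dextrose broth and incubated at 26 °C. The fungicidal concentration is the one giving total cell death.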

Series [3] relates to Trichophyton mentagrophytes. The series can be described thus: Fungicidal activity against Trichophyton mentagrophytes after 6 hrs. Format: functional. The procedure, abridged:
as §1

For series [4], the system named is Aspergillus niger. The series can be described thus: Fungicidal activity against Aspergillus niger BKMF-1119 after 6 hrs. As to conditions: BKMF-1119, 6 h. In kind it is functional. In outline: as §1
Series [5] relates to Pseudomonas aeruginosa. The series can be described thus: Bactericidal activity against Pseudomonas aeruginosa 9027 after 4 hrs. To be noted: Pseudomonas aeruginosa, 9027, 4 h. In kind it is functional. In outline: (§2)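 Tubes contained 1 mL test compound in nutrient agar, 5 to 500 per ml. Bacteria in normal saline broth (3 × 10⁵ cfu/ml, 1 mL) were added and held 4 h, then transferred onto meal-peptone agar plates and incubated at 37 °C. MBC is the dilution giving total cell death.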

For series [6], the system named is Escherichia coli. The series can be described thus: Bactericidal activity against Escherichia coli F-50 after 4 hrs. As to conditions: F-50, 4 h. Format: functional. In outline:
as §2

In series [7] the test system is Bacillus cereus. The series is described as follows: Bactericidal activity against Bacillus cereus 8035 after 4 hrs. In kind it is functional. To be noted: Bacillus cereus, 8035, 4 h. In outline:
as §2

The subject of series [8] is Staphylococcus aureus. The series can be described thus: Bactericidal activity against Staphylococcus aureus 209p after 4 hrs. Format: functional. The procedure, abridged: as §2
Series [9] concerns Candida albicans. The series can be described thus: Antifungal activity against Candida albicans 885-653 measured every 24 hrs for 14 days by conventional dilution method. Format: functional. The procedure, abridged:
(§3)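 Dilution assay in Sabouraud dextrose broth, inoculum 2 × 10^3–4 cfu/ml. MIC is the lowest concentration with no visible growth after 14 days of incubation. Run alongside a positive growth control and standard drug controls. Tests in duplicate, repeated twice.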

In series [10] the test system is Trichophyton mentagrophytes. The series is described as follows: Antifungal activity against Trichophyton mentagrophytes measured every 24 hrs for 14 days by conventional dilution method. Format: functional. In outline: as §3
Series [11] has as its system Aspergillus niger. The series can be described thus: Antifungal activity against Aspergillus niger BKMF-1119 measured every 24 hrs for 14 days by conventional dilution method. In kind it is functional. The procedure, abridged: as §3
The subject of series [12] is Escherichia coli. The series is described as follows: Antibacterial activity against Escherichia coli F-50 measured every 24 hrs for 5 days by conventional dilution method. Format: functional. The procedure, abridged: (§4)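 Broth dilution in nutrient broth, inoculum 3 × 10⁵ cfu/ml. MIC is the lowest concentration showing no growth, read visually every 24 h over 5 days. Run alongside a positive growth control and standard drug controls. Tests in duplicate, repeated twice.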

In series [13] the test system is Bacillus cereus. The series can be described thus: Antibacterial activity against Bacillus cereus 8035 measured every 24 hrs for 5 days by conventional dilution method. In kind it is functional. The procedure, abridged:
as §4

The test system of series [14] is Staphylococcus aureus. The series is described as follows: Antibacterial activity against Staphylococcus aureus 209p measured every 24 hrs for 5 days by conventional dilution method. In kind it is functional. The procedure, abridged:
as §4

In series [15] the test system is Pseudomonas aeruginosa. The series can be described thus: Antibacterial activity against Pseudomonas aeruginosa 9027 measured every 24 hrs for 5 days by conventional dilution method. Format: functional. The procedure, abridged:
as §4

The structures appear in SMILES notation.

As for `CCCCCCCCC[n+]1cccc(-c2nc(-c3ccccc3)c3c(=O)n(CCCCCC)c4ccccc4n23)c1.[Br-]`, in series [1], the 50% lethal dose (LD50) is 120 mg/kg. Besides, the minimal fungicidal concentration (MFC) was 50 µg/mL against Candida albicans [2], 250 µg/mL in [3] and above 500 µg/mL against Aspergillus niger [4]. Further, the MBC against Pseudomonas aeruginosa [5] was above 500 µg/mL; with Escherichia coli [6], 500 µg/mL; against Bacillus cereus [7], 50 µg/mL; with Staphylococcus aureus [8], 5 µg/mL. The MIC is 0.97 µg/mL in the series with Candida albicans [9]; 250 µg/mL in [10]; above 500 µg/mL in the series with Aspergillus niger [11]; 500 µg/mL against Escherichia coli [12]; 0.97 µg/mL against Bacillus cereus [13]; 0.97 µg/mL against Staphylococcus aureus [14]. Moreover, the MIC with Pseudomonas aeruginosa [15] is above 500 µg/mL.
The compound `CCCCCCn1c(=O)c2c(-c3ccccc3)nc(-c3ccc[n+](Cc4ccccc4)c3)n2c2ccccc21.[Cl-]` had an LD50 in series [1] of 61.1 mg/kg. The MFC in the series with Candida albicans [2] was 500 µg/mL; in series [3] it was above 500 µg/mL; in the series with Aspergillus niger [4] it was above 500 µg/mL. Further, the MBC in the series on Pseudomonas aeruginosa [5] was above 500 µg/mL; in the series on Escherichia coli [6], above 500 µg/mL; against Bacillus cereus [7] it was above 500 µg/mL; in the series with Staphylococcus aureus [8] it was 50 µg/mL. Moreover, the MIC with Candida albicans [9] was 7.8 µg/mL; in series [10], 500 µg/mL; against Aspergillus niger [11], above 500 µg/mL; with Escherichia coli [12], above 500 µg/mL; against Bacillus cereus [13], 6.3 µg/mL; against Staphylococcus aureus [14], 0.97 µg/mL. For the same compound, in the series on Pseudomonas aeruginosa [15], the minimal inhibitory concentration (MIC) was above 500 µg/mL.

As usually defined, the LD50 is the dose at which mortality reaches 50%. Broadly, the MFC is the lowest tested concentration that kills the fungus rather than only halting it. Read a high MFC as weaker fungicidal potency. What is called MBC is the lowest tested concentration that kills the bacteria rather than only halting them. Read a low MBC as greater bactericidal potency. The MIC is the least concentration at which growth counts as inhibited.

For the origin of these results see ChEMBL document CHEMBL2407024, “Antimicrobial activity of imidazo[1,5-a]quinoxaline derivatives with pyridinium moiety” (Eur J Med Chem, 2013).
